Hits are enriched below; roughly 2.2% of the tested compounds scored in any of these assays.
MT stabilize HCS – microtubule stabilization, imaging screen. 200,000 compounds, 0.83% hits. AID 2205. % tubulin-high responders, % at 10 µM. HeLa tubulin immunostaining HCS, 24 h; share of cells brighter than vehicle mean+2SD;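 active = plate Z-score above 3 for both tubulin-high and condensed-nucleus cell shares, with cell loss under 80%, at 10 µM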;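 also: anti alpha tubulin signal scored within the nucleus-defined area of each cell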
APP transl inh – APP translation inhibition | SH-SY5Y APP 5'UTR-luciferase reporter, luminescence | inhibition, % at 2 µM | 190,000 compounds, 0.82% hits;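 active = inhibition above a set limit, derived from the sample mean plus 3 SD, cut at about 45% in these data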
Ba/F3 V617F tox – loss of viability in JAK2V617F-driven Ba/F3 cells | 220,000 compounds, 1.1% hits | inhibition, % at 5.6 µM | Ba/F3 EpoR-JAK2V617F viability, ATP luminescence;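 active = inhibition above the campaign mean plus 3 SD over all tested compounds, cut at about 24% in these data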;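 also: cytokine-independent growth of Ba/F3 cells driven by EpoR plus mutant JAK2; 0% = DMSO-treated cells and 100% = JAK inhibitor I control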
BaF3 parental – parental Ba/F3 viability inhibition as JAK2V617F counter-screen; CellTiter-Glo ATP luminescence; inhibition, % at 5.6 µM; 220,000 compounds, 1.1% hits;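 active = inhibition above a per-campaign cutoff, the mean inhibition of all tested compounds plus 3 SD, cut at about 27% in these data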;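 also: 0% = DMSO wells and 100% = JAK Inhibitor I control wells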
bCat nuc transl – beta-catenin nuclear translocation modulation; nuclear translocation activity, % at 5 µM; 190,000 compounds, 0.3% hits; HeLa beta-catenin nuclear translocation, immunofluorescence imaging; AID 1665;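 active = nuclear translocation activity above 50% at 5 µM, with a well cell count of 50 or more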;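 also: per-cell ratio of nuclear to cytoplasmic median beta-catenin stain intensity; plate controls were DMSO negative control for no effect and GSK-3 inhibitor IX positive control for full effect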
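Read-out: Nuclear/cytoplasmic beta-catenin signal ratio, % activation | Assay system: Human HeLa cell line | Times: 24 h compound exposure at 37°C, 5% CO2 | Signal: Fluorescence imaging of beta-catenin antibody stain plus DAPI | Dosing: 5 µM primary, 0.02–20 µM confirmation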
IEC-6 tox – IEC-6 cytotoxicity, counter-screen for KLF5 inhibitors; 290,000 compounds, 0.78% hits; luminescence viability; inhibition, % at 5 µM; AID 1825; in the data active = inhibition above about 22%;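 also: 0% = plate median of test compound wells and 100% = cytotoxic reference compound wells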
* = called active by the depositor.

`COc1ccc(OC)c(CNC(=O)c2nn(C)c3c2CS(=O)(=O)c2ccccc2-3)c1` gave IEC-6 tox 5.
Screening O=C(c1ccncc1)N(Cc1cc2ccccc2[nH]c1=O)C1CCCCC1 returned MT stabilize HCS 3, APP transl inh 12, Ba/F3 V617F tox 40*, BaF3 parental 29*, bCat nuc transl -2 and IEC-6 tox 8.
Clc1cccc(Cl)c1Cn1nnc(N2CCCC2)n1 was read as Ba/F3 V617F tox 34*, BaF3 parental 61*, bCat nuc transl 0 and IEC-6 tox 0.
For CC1=NNC(=O)C1CCC(=O)N/N=C/C(Br)=C/c1ccccc1 (centres undefined) the results were MT stabilize HCS 3, APP transl inh 82*, Ba/F3 V617F tox -1, BaF3 parental 2, bCat nuc transl 3 and IEC-6 tox 2.
Screening O=C1CN(CC(=O)NC2CCCc3ccccc32)CCN1 (centres undefined) returned IEC-6 tox 1.
`O=C(CN1C(=O)COc2ccc(Cl)cc21)Nc1ccccn1` gave IEC-6 tox -5.
Screening Cc1cccc2sc(NNC(=O)c3cc(-c4cccs4)nc4ccccc34)nc12 returned MT stabilize HCS 4, APP transl inh 16, Ba/F3 V617F tox -6, BaF3 parental 3, bCat nuc transl -2 and IEC-6 tox 0.
`O=C(c1ccc(CN2CCc3ccccc3C2)cc1)N1CCN(c2ccccc2)CC1` gave MT stabilize HCS 2, APP transl inh -10, Ba/F3 V617F tox -1, BaF3 parental 3, bCat nuc transl -2 and IEC-6 tox -8.
For Cc1ccccc1OCc1nc2ccccc2c(=O)n1/N=C/c1c[nH]c2ccccc12 the results were MT stabilize HCS 5, APP transl inh -6, Ba/F3 V617F tox -1, BaF3 parental 7, bCat nuc transl -3 and IEC-6 tox -3.
For Brc1ccc(N/N=C(/N=Nc2nn[nH]n2)c2ccccc2)cc1 the results were MT stabilize HCS 14, APP transl inh 58*, Ba/F3 V617F tox 11, BaF3 parental 8, bCat nuc transl 5 and IEC-6 tox 10.
For COc1cccc(-c2nn(C)c3sc(C(=O)N4CCN(c5ccccn5)CC4)cc23)c1 the results were MT stabilize HCS 13*, APP transl inh -25, Ba/F3 V617F tox 5, BaF3 parental 9, bCat nuc transl 0 and IEC-6 tox 5.
For Cc1ccc(C(=O)n2c3ccccc3c3ccccc32)cc1 the results were MT stabilize HCS 44*, APP transl inh 41, Ba/F3 V617F tox 2, BaF3 parental 3, bCat nuc transl 96* and IEC-6 tox 5.
`COc1ccc(CCC(=O)N(C)CC(=O)Nc2ccc(Cl)c(C(F)(F)F)c2)cc1` gave IEC-6 tox 1.
`NC(=S)NNc1ccnc2cc(Cl)ccc12` gave MT stabilize HCS 4, APP transl inh -6, Ba/F3 V617F tox 0, BaF3 parental 7, bCat nuc transl 7 and IEC-6 tox -1.
Screening OCCNCc1ccc(OCc2ccc(Cl)cc2Cl)cc1 returned MT stabilize HCS 4, APP transl inh -31, Ba/F3 V617F tox 6, BaF3 parental 13, bCat nuc transl 3 and IEC-6 tox 10.
`Cc1nn(-c2ccccc2)c2[nH]c(=O)c(CNc3ccc(N4CCOCC4)cc3)cc12` gave MT stabilize HCS 52*, APP transl inh -6, Ba/F3 V617F tox 0, BaF3 parental 8, bCat nuc transl 1 and IEC-6 tox -8.
For Cc1cc(NC(=O)c2ccc3c(c2)OCCO3)ccc1NC(=O)c1cc2ccccc2o1 the results were MT stabilize HCS 3, APP transl inh -28, Ba/F3 V617F tox -3, BaF3 parental 3, bCat nuc transl 0 and IEC-6 tox 3.
`COc1ccc(OC)c(C2CC(=O)c3c([nH]c(C(=O)OCC4CCCO4)c3C)C2)c1` (centres undefined) gave MT stabilize HCS 31*, APP transl inh 2, Ba/F3 V617F tox -1, BaF3 parental 3, bCat nuc transl -2 and IEC-6 tox 0.
CC1=CC(C)(C)N(S(=O)(=O)c2ccc(F)cc2)c2ccc(C)cc21 was read as MT stabilize HCS 24*, APP transl inh 10, Ba/F3 V617F tox -2, BaF3 parental 0, bCat nuc transl 33 and IEC-6 tox 7.
Screening C=CCOC(=O)C1=C(C)NC(SC)=C(C#N)C1c1cccs1 (centres undefined) returned MT stabilize HCS 38*, APP transl inh 3, Ba/F3 V617F tox 0, BaF3 parental 2, bCat nuc transl 39 and IEC-6 tox 8.
`Nc1ccc(C(=O)OCC(=O)N2c3ccccc3Sc3ccccc32)cc1[N+](=O)[O-]` gave MT stabilize HCS 3, APP transl inh -18, Ba/F3 V617F tox -2, BaF3 parental 2, bCat nuc transl -1 and IEC-6 tox -2.
Screening CC1c2[nH]c3ccccc3c2CCN1C(=O)Nc1ccccc1 (centres undefined) returned MT stabilize HCS 43*, APP transl inh 11, Ba/F3 V617F tox -5, BaF3 parental 6, bCat nuc transl 5 and IEC-6 tox 12.
Screening O=C(NCc1ccccn1)c1cc(-c2ccc(-c3ccccc3)cc2)nc2ccccc12 returned MT stabilize HCS 3, APP transl inh -107, Ba/F3 V617F tox 34*, BaF3 parental 36*, bCat nuc transl 3 and IEC-6 tox 14.
Screening O=C1/C(=C\c2ccccc2)CCc2c1[nH]c1ccccc21 returned MT stabilize HCS 21*, APP transl inh -162, Ba/F3 V617F tox 6, BaF3 parental 10, bCat nuc transl 0 and IEC-6 tox 9.
Screening O=C(/C=C/c1cccs1)Nc1cccc(NC(=O)/C=C/c2cccs2)n1 returned MT stabilize HCS 3, APP transl inh -45, Ba/F3 V617F tox 2, BaF3 parental 6, bCat nuc transl 3 and IEC-6 tox 9.
For O=C(COC(=O)c1ccc(S(=O)(=O)N2CCCC2)cc1)Nc1cccnc1Cl the results were MT stabilize HCS 3, APP transl inh 11, Ba/F3 V617F tox 0, BaF3 parental 8, bCat nuc transl -4 and IEC-6 tox 3.
Screening CCCCc1nnc(NC(=O)CSCc2cc(=O)n3cc(C)sc3n2)s1 returned IEC-6 tox -4.
Screening CN(C(=O)c1cc(COc2ccc(F)c(F)c2)on1)C1CCOC1 (centres undefined) returned IEC-6 tox 3.
Screening Cc1onc(-c2c(Cl)cccc2Cl)c1C(=O)N1CCN(c2ccccc2)CC1 returned MT stabilize HCS 21*, APP transl inh -11, Ba/F3 V617F tox 4, BaF3 parental 3, bCat nuc transl 0 and IEC-6 tox 2.
For CC(=O)c1c(COC(=O)c2ccc(C)cc2)nc2ccccc2[n+]1[O-] the results were Ba/F3 V617F tox -3, BaF3 parental 51*, bCat nuc transl 0 and IEC-6 tox 0.
`O=C(c1ccc2c(c1)OCO2)N1CCCC(c2ccccc2)C1` (centres undefined) gave MT stabilize HCS 3, APP transl inh -8, Ba/F3 V617F tox 9, BaF3 parental 33*, bCat nuc transl -1 and IEC-6 tox 2.
For COc1ccc(Nc2nc(-c3cc4cccc(OC)c4oc3=O)cs2)cc1 the results were MT stabilize HCS 3, APP transl inh -24, Ba/F3 V617F tox 2, BaF3 parental 5, bCat nuc transl -2 and IEC-6 tox 4.
